In ChEMBL document CHEMBL3351768, “7-(4-Alkylidenylpiperidinyl)-quinolone bacterial topoisomerase inhibitors” (2014):
Converted amounts (≈) assume the structure as drawn.

Assays:
Assay type in all cases: functional
Streptococcus pneumoniae [1] = test: Antibacterial activity against ciprofloxacin-resistant Streptococcus pneumoniae OC5465 clinical isolate by broth microdilution method
Streptococcus pneumoniae [2] = test: Antibacterial activity against ciprofloxacin-resistant Streptococcus pneumoniae OC6608 clinical isolate by broth microdilution method
Streptococcus pneumoniae [3] = test: Antibacterial activity against ciprofloxacin-susceptible Streptococcus pneumoniae ATCC49619 by broth microdilution method
How it was run: (§1)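 MIC by broth microdilution following CLSI M07-A9 guidelines for aerobically growing bacteria. Where a compound was tested more than once, across several test dates or batches, the modal MIC is reported.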

Streptococcus pneumoniae [4] = test: Antibacterial activity against ciprofloxacin-resistant Streptococcus pneumoniae OC6578 clinical isolate by broth microdilution method
Staphylococcus aureus [5] = test: Antibacterial activity against ciprofloxacin-susceptible Staphylococcus aureus OC4172 by broth microdilution method; how it was run: as §1
[6] = tested on: Staphylococcus epidermidis; test: Antibacterial activity against methicillin-resistant Staphylococcus epidermidis OC5340 by broth microdilution method
How it was run: (§2)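 Broth microdilution MIC per CLSI M07-A9 guidelines for aerobically growing bacteria. Where a compound was tested several times (multiple test dates and batches), the modal MIC is reported.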

Staphylococcus aureus [7] = test: Antibacterial activity against methicillin-resistant Staphylococcus aureus OC2805 by broth microdilution method; how it was run: as §2
Escherichia coli = test: Antibacterial activity against Escherichia coli ATCC 25922 by broth microdilution method; how it was run: as §1

| SMILES | MIC (Streptococcus pneumoniae [1]) [µg/mL] | MIC (Streptococcus pneumoniae [2]) [µg/mL] | MIC (Streptococcus pneumoniae [3]) [µg/mL] | MIC (Streptococcus pneumoniae [4]) [µg/mL] | MIC (Staphylococcus aureus [5]) [µg/mL] | MIC [6] [µg/mL] | MIC (Staphylococcus aureus [7]) [µg/mL] | MIC (Escherichia coli) [µg/mL] |
| --- | --- | --- | --- | --- | --- | --- | --- | --- |
| COc1c(N2CCC(=C(Cl)CN(C)C)CC2)c(F)cc2c(=O)c(C(=O)O)cn(C3CC3)c12 | 2 (≈ 4.31 µM) | 8 (≈ 17.2 µM) | 0.5 (≈ 1.08 µM) | 8 (≈ 17.2 µM) | 0.25 (≈ 0.539 µM) |  |  |  |
| NCC=C1CCN(c2nc3c(cc2F)c(=O)c(C(=O)O)cn3C2CC2)CC1 |  | 8 (≈ 21.5 µM) | 0.5 (≈ 1.34 µM) | 8 (≈ 21.5 µM) | 0.12 (≈ 0.322 µM) |  |  |  |
| NCC(F)=C1CCN(c2nc3c(cc2F)c(=O)c(C(=O)O)cn3C2CC2)CC1 | 1 (≈ 2.56 µM) | 2 (≈ 5.12 µM) | 0.12 (≈ 0.307 µM) | 0.5 (≈ 1.28 µM) | 0.03 (≈ 0.0768 µM) |  |  |  |
| CC(CN)=C1CCN(c2nc3c(cc2F)c(=O)c(C(=O)O)cn3C2CC2)CC1 | 1 (≈ 2.59 µM) | 0.25 (≈ 0.647 µM) | 0.12 (≈ 0.311 µM) | 1 (≈ 2.59 µM) | 0.06 (≈ 0.155 µM) |  |  |  |
| NCC(Cl)=C1CCN(c2nc3c(cc2F)c(=O)c(C(=O)O)cn3C2CC2)CC1 | 1 (≈ 2.46 µM) | 1 (≈ 2.46 µM) | 0.12 (≈ 0.295 µM) | 0.25 (≈ 0.614 µM) | 0.06 (≈ 0.147 µM) |  |  |  |
| NCC(F)=C1CCN(c2cc3c(cc2F)c(=O)c(C(=O)O)cn3C2CC2)CC1 |  |  | 0.06 (≈ 0.154 µM) | 1 (≈ 2.57 µM) | 0.03 (≈ 0.077 µM) |  |  |  |
| CC(CN)=C1CCN(c2cc3c(cc2F)c(=O)c(C(=O)O)cn3C2CC2)CC1 | 8 (≈ 20.8 µM) | 8 (≈ 20.8 µM) | 1 (≈ 2.59 µM) | 2 (≈ 5.19 µM) | 0.12 (≈ 0.311 µM) |  |  |  |
| NCC(Cl)=C1CCN(c2cc3c(cc2F)c(=O)c(C(=O)O)cn3C2CC2)CC1 | 1 (≈ 2.46 µM) |  | 0.12 (≈ 0.296 µM) | 0.5 (≈ 1.23 µM) | 0.03 (≈ 0.0739 µM) |  |  |  |
| C[C@H]1COc2c(N3CCC(=C(Cl)CN)CC3)c(F)cc3c(=O)c(C(=O)O)cn1c23 | 0.5 (≈ 1.19 µM) | 0.25 (≈ 0.593 µM) | 0.03 (≈ 0.0711 µM) | 0.25 (≈ 0.593 µM) | ≤ 0.015 |  |  |  |
| NCC(F)=C1CCN(c2c(F)cc3c(=O)c(C(=O)O)cn(C4CC4)c3c2OC(F)F)CC1 | 0.25 (≈ 0.549 µM) | 0.25 (≈ 0.549 µM) | 0.25 (≈ 0.549 µM) | 2 (≈ 4.39 µM) | 0.06 (≈ 0.132 µM) |  |  |  |
| NCC(Cl)=C1CCN(c2c(F)cc3c(=O)c(C(=O)O)cn(C4CC4)c3c2OC(F)F)CC1 | 0.12 (≈ 0.254 µM) | 0.5 (≈ 1.06 µM) | 0.12 (≈ 0.254 µM) | 1 (≈ 2.12 µM) | 0.06 (≈ 0.127 µM) | 0.5 (≈ 1.06 µM) | 1 (≈ 2.12 µM) | 0.5 (≈ 1.06 µM) |
| COc1c(N2CCC(=C(F)CN)CC2)c(F)cc2c(=O)c(C(=O)O)cn(C3CC3)c12 | 0.5 (≈ 1.19 µM) | 0.5 (≈ 1.19 µM) | 0.12 (≈ 0.286 µM) | 1 (≈ 2.38 µM) | 0.03 (≈ 0.0715 µM) |  |  |  |
| COc1c(N2CCC(=C(C)CN)CC2)c(F)cc2c(=O)c(C(=O)O)cn(C3CC3)c12 | 0.25 (≈ 0.602 µM) |  | 0.12 (≈ 0.289 µM) | 0.25 (≈ 0.602 µM) | 0.03 (≈ 0.0722 µM) |  |  |  |
| COc1c(N2CCC(=C(Cl)CN)CC2)c(F)cc2c(=O)c(C(=O)O)cn(C3CC3)c12 | 0.25 (≈ 0.574 µM) | 0.25 (≈ 0.574 µM) | 0.06 (≈ 0.138 µM) | 0.25 (≈ 0.574 µM) | ≤ 0.015 | 0.25 (≈ 0.574 µM) | 0.25 (≈ 0.574 µM) | 0.25 (≈ 0.574 µM) |
| CNCC(Cl)=C1CCN(c2c(F)cc3c(=O)c(C(=O)O)cn(C4CC4)c3c2OC)CC1 | 0.25 (≈ 0.556 µM) | 0.25 (≈ 0.556 µM) | 0.06 (≈ 0.133 µM) | 0.5 (≈ 1.11 µM) | ≤ 0.015 | 0.5 (≈ 1.11 µM) | 0.5 (≈ 1.11 µM) | 0.5 (≈ 1.11 µM) |
| COc1c(N2CCC(=C(Cl)CNC(C)C)CC2)c(F)cc2c(=O)c(C(=O)O)cn(C3CC3)c12 | 2 (≈ 4.18 µM) |  | 0.5 (≈ 1.05 µM) | 4 (≈ 8.37 µM) | 0.12 (≈ 0.251 µM) |  |  |  |
| CCNCC(Cl)=C1CCN(c2c(F)cc3c(=O)c(C(=O)O)cn(C4CC4)c3c2OC)CC1 | 1 (≈ 2.16 µM) | 1 (≈ 2.16 µM) | 0.25 (≈ 0.539 µM) | 1 (≈ 2.16 µM) | 0.12 (≈ 0.259 µM) |  |  |  |
| CC1COc2c(N3CCC(=C(F)CN)CC3)c(F)cc3c(=O)c(C(=O)O)cn1c23 (racemic) | 8 (≈ 19.7 µM) | 2 (≈ 4.93 µM) | 0.5 (≈ 1.23 µM) | 8 (≈ 19.7 µM) | 0.25 (≈ 0.617 µM) |  |  |  |
| CC(CN)=C1CCN(c2c(F)cc3c(=O)c(C(=O)O)cn4c3c2OCC4C)CC1 (racemic) | > 16 | 4 (≈ 9.96 µM) | 1 (≈ 2.49 µM) | > 16 | 0.5 (≈ 1.25 µM) |  |  |  |
| O=C(O)c1cn(C2CC2)c2cc(N3CCNCC3)c(F)cc2c1=O [CIPROFLOXACIN] |  |  | 1 (≈ 3.02 µM) |  | 0.12 (≈ 0.362 µM) | 8 (≈ 24.1 µM) |  |  |
